# In ChEMBL document CHEMBL3784969, “Pharmacokinetics of flutamide in patients with renal insufficiency” (Br J Clin Pharmacol, 1999):
# What was measured:
# [1] = Drug excretion in urine of patient (3 patients) with renal insufficiency at 250 mg, po administered as single dose by gas chromatography; type: ADME, organism-based; details: human, in vivo
# How it was run: (§1)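 Males grouped by 24 h CLcr normalised to body surface area (>80, 50–80, 30–49, 5–29 ml min−1 1.73 m−2), fasted 10 h pre-dose and 4 h post-dose, given a single oral 250 mg flutamide dose. Plasma sampled 0–96 h; urine collected in blocks to 96 h. Flutamide and hydroxyflutamide measured by GC with electron-capture detection. Renal CL = Ae(0,96 h)/AUC(0,96 h); t1/2 = 0.693/λz.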
# [2] = Renal clearance in patient (6 patients) with renal insufficiency at 250 mg, po administered as single dose by gas chromatography; type: ADME, organism-based, Kidney; details: human, in vivo; how it was run: as §1
# [3] = AUC (0 to 96 hrs) in patient (6 patients) with renal insufficiency at 250 mg, po administered as single dose by gas chromatography; type: ADME, organism-based; set-up: dose 250 mg, time < 96 hr, route oral; details: human, in vivo
# [4] = system: Homo sapiens; test: Terminal half life in patient (7 patients) with renal insufficiency assessed as hydroxy flutamide at 250 mg, po administered as single dose by gas chromatography; type: ADME, organism-based; details: in vivo; how it was run: as §1
# [5] = system: Homo sapiens; test: AUC (0 to 96 hrs) in patient (6 patients) with renal insufficiency assessed as hydroxy flutamide at 250 mg, po administered as single dose 4 hrs prior to hemodialysis treatment measured at starting time of dialysis and post dialysis treatment by gas chromatography; type: ADME, organism-based; set-up: time < 96 hr, dose 250 mg, route oral; details: in vivo
# [6] = system: Homo sapiens; test: Final time point in terminal phase in patient (6 patients) with renal insufficiency assessed as hydroxy flutamide at 250 mg, po administered as single dose by gas chromatography; type: ADME, organism-based; details: in vivo; how it was run: as §1
# [7] = AUC (0 to 96 hrs) in patient (7 patients) with renal insufficiency at 250 mg, po administered as single dose by gas chromatography; type: ADME, organism-based; set-up: dose 250 mg, time < 96 hr, route oral; details: human, in vivo
# [8] = Cmax in patient (6 patients) with renal insufficiency at 250 mg, po administered as single dose 4 hrs prior to hemodialysis treatment measured at starting time of dialysis and post dialysis treatment by gas chromatography; type: ADME, organism-based; set-up: dose 250 mg, route oral; details: human, in vivo
# [9] = system: Homo sapiens; test: AUC (0 to 96 hrs) in patient (4 patients) with renal insufficiency at 250 mg, po assessed as hydroxy flutamide administered as single dose by gas chromatography; type: ADME, organism-based; set-up: dose 250 mg, time < 96 hr, route oral; details: in vivo
# [10] = Renal clearance in patient (3 patients) with renal insufficiency at 250 mg, po administered as single dose by gas chromatography; type: ADME, organism-based, Kidney; details: human, in vivo; how it was run: as §1
# [11] = system: Homo sapiens; test: AUClast in patient (6 patients) with renal insufficiency assessed as hydroxy flutamide at 250 mg, po administered as single dose 4 hrs prior to hemodialysis treatment measured at starting time of dialysis and post dialysis treatment by gas chromatography; type: ADME, organism-based; set-up: dose 250 mg, time 0 - last, route oral; details: in vivo
# [12] = system: Homo sapiens; test: Toxicity in patient with renal insufficiency assessed as dizziness at 250 mg, po administered as single dose; type: organism-based; details: in vivo
# How it was run: (§2)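 26 male subjects in groups by 24 h creatinine clearance (normalized to body surface area): >80, 50–80, 30–49, 5–29, <5 ml min−1 1.73 m−2 on haemodialysis. Given as two 125 mg capsules after a 10 h fast, continued 4 h post-dose. Prescription drugs withheld for the same period. Subjects confined 12 h pre-dose to 48 h post-dose, with adverse events compared across renal-function groups.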
# [13] = Tmax in patient (7 patients) with renal insufficiency at 250 mg, po administered as single dose by gas chromatography; type: ADME, organism-based; details: human, in vivo; how it was run: as §1
# [14] = system: Homo sapiens; test: Final time point in terminal phase in patient (4 patients) with renal insufficiency at 250 mg, po administered as single dose by gas chromatography; type: ADME, organism-based; details: in vivo; how it was run: as §1
# [15] = Drug excretion in urine of patient (6 patients) with renal insufficiency assessed as hydroxy flutamide at 250 mg, po administered as single dose by gas chromatography; type: ADME, organism-based; details: human, in vivo; how it was run: as §1
# [16] = AUC (0 to 96 hrs) in patient (6 patients) with renal insufficiency at 250 mg, po administered as single dose 4 hrs prior to hemodialysis treatment measured at starting time of dialysis and post dialysis treatment by gas chromatography; type: ADME, organism-based; set-up: dose 250 mg, time < 96 hr, route oral; details: human, in vivo
# [17] = Tmax in patient (6 patients) with renal insufficiency at 250 mg, po administered as single dose 4 hrs prior to hemodialysis treatment measured at starting time of dialysis and post dialysis treatment by gas chromatography; type: ADME, organism-based; details: human, in vivo
# How it was run: (§3)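 Group V haemodialysis males (CLcr <5 ml min−1 1.73 m−2). Single oral 250 mg flutamide (two 125 mg capsules) right after HD; after 14-day washout, same dose 4 h before HD lasting 2–4 h. Venous samples to 48 h, arterial/venous during HD, dialysate in hourly blocks. GC with 63Ni electron-capture detection. CL(HD) = dialysate Ae(HD)/arterial AUC(HD); renal CL = Ae(0,48)/AUC(0,48 h).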
# [18] = system: Homo sapiens; test: AUC (0 to infinity) in patient (6 patients) with renal insufficiency assessed as hydroxy flutamide at 250 mg, po administered as single dose 4 hrs prior to hemodialysis treatment measured at starting time of dialysis and post dialysis treatment by gas chromatography; type: ADME, organism-based; set-up: dose 250 mg, time infinity, route oral; details: in vivo
# [19] = system: Homo sapiens; test: AUC (0 to 24 hrs) in patient (7 patients) with renal insufficiency assessed as hydroxy flutamide at 250 mg, po administered as single dose by gas chromatography; type: ADME, organism-based; set-up: dose 250 mg, time < 24 hr, route oral; details: in vivo
# [20] = system: Homo sapiens; test: AUC (0 to infinity) in patient (3 patients) with renal insufficiency at 250 mg, po assessed as hydroxy flutamide administered as single dose by gas chromatography; type: ADME, organism-based; set-up: dose 250 mg, time infinity, route oral; details: in vivo
# [21] = system: Homo sapiens; test: AUC (0 to 24 hrs) in patient (6 patients) with renal insufficiency assessed as hydroxy flutamide at 250 mg, po administered as single dose 4 hrs prior to hemodialysis treatment measured at starting time of dialysis and post dialysis treatment by gas chromatography; type: ADME, organism-based; set-up: time < 24 hr, dose 250 mg, route oral; details: in vivo
# [22] = system: Homo sapiens; test: Toxicity in patient with renal insufficiency assessed as fatigue at 250 mg, po administered as single dose; type: organism-based; details: in vivo; how it was run: as §2
# [23] = AUC (0 to 24 hrs) in patient (6 patients) with renal insufficiency at 250 mg, po administered as single dose 4 hrs prior to hemodialysis treatment measured at starting time of dialysis and post dialysis treatment by gas chromatography; type: ADME, organism-based; set-up: time < 24 hr, dose 250 mg, route oral; details: human, in vivo
# [24] = AUC (0 to 24 hrs) in patient (6 patients) with renal insufficiency at 250 mg, po administered as single dose by gas chromatography; type: ADME, organism-based; set-up: dose 250 mg, time < 24 hr, route oral; details: human, in vivo
# [25] = system: Homo sapiens; test: Tmax in patient (4 patients) with renal insufficiency assessed as hydroxy flutamide at 250 mg, po administered as single dose by gas chromatography; type: ADME, organism-based; details: in vivo; how it was run: as §1
# [26] = AUC (0 to 24 hrs) in patient (3 patients) with renal insufficiency at 250 mg, po administered as single dose by gas chromatography; type: ADME, organism-based; set-up: time < 24 hr, dose 250 mg, route oral; details: human, in vivo
# [27] = system: Homo sapiens; test: AUC (0 to 96 hrs) in patient (3 patients) with renal insufficiency at 250 mg, po assessed as hydroxy flutamide administered as single dose by gas chromatography; type: ADME, organism-based; set-up: dose 250 mg, time < 96 hr, route oral; details: in vivo
# [28] = system: Homo sapiens; test: Tmax in patient (3 patients) with renal insufficiency assessed as hydroxy flutamide at 250 mg, po administered as single dose by gas chromatography; type: ADME, organism-based; details: in vivo; how it was run: as §1
# [29] = Drug excretion in urine of patient (6 patients) with renal insufficiency at 250 mg, po administered as single dose 4 hrs prior to hemodialysis treatment measured at starting time of dialysis and post dialysis treatment by gas chromatography; type: ADME, organism-based; details: human, in vivo; how it was run: as §3
# [30] = system: Homo sapiens; test: AUC (0 to 24 hrs) in patient (3 patients) with renal insufficiency assessed as hydroxy flutamide at 250 mg, po administered as single dose by gas chromatography; type: ADME, organism-based; set-up: dose 250 mg, time < 24 hr, route oral; details: in vivo
# [31] = system: Homo sapiens; test: Tmax in patient (6 patients) with renal insufficiency assessed as hydroxy flutamide at 250 mg, po administered as single dose by gas chromatography; type: ADME, organism-based; details: in vivo; how it was run: as §1
smiles,measurement,setting,value
CC(C)C(=O)Nc1ccc([N+](=O)[O-])c(C(F)(F)F)c1 [FLUTAMIDE],Drug excretion,[1],14 µg
same,CL renal,[2],7.1 mL/min
same,AUC(0-t) at 96 h,[3],96.4 ng·h/mL
same,beta t1/2,[4],7.1 h
same,AUC,[5],5963 ng·h/mL
same,Time,[6],46 h
same,AUC(0-t) at 96 h,[7],59.8 ng·h/mL
same,Cmax,[8],81 ng/mL
same,AUC,[9],6499 ng·h/mL
same,CL renal,[10],2 mL/min
same,AUClast,[11],5862 ng·h/mL
same,Activity,[12],15%
same,Tmax,[13],1.7 h
same,Time,[14],5 h
same,Drug excretion,[15],118.3 µg
same,AUC(0-t) at 96 h,[16],217 ng·h/mL
same,Tmax,[17],1 h
same,AUC,[18],5963 ng·h/mL
same,AUC,[19],4663 ng·h/mL
same,AUC,[20],6907 ng·h/mL
same,AUC,[21],5434 ng·h/mL
same,Activity,[22],12%
same,AUC(0-t) at 24 h,[23],217 ng·h/mL
same,AUC(0-t) at 24 h,[24],96.4 ng·h/mL
same,Tmax,[25],3 h
same,AUC(0-t) at 24 h,[26],98 ng·h/mL
same,AUC,[27],6907 ng·h/mL
same,Tmax,[28],3 h
same,Drug excretion,[29],0 µg
same,AUC,[30],6166 ng·h/mL
same,Tmax,[31],1.9 h
